Activity calls are given as the source filed them. The rule behind the calls is not given here.
Assays:
Mus musculus [1] = assay: Neuroprotective activity in 5XFAD mouse assessed as distance in zone-center at 5 mg/kg/day, po for 4 weeks by open field test (reference value: 87.64+/-8.21 cm); assay type: functional
Mus musculus [2] = assay: Neuroprotective activity in 5XFAD mouse assessed as increase in synaptophysin protein level at 5 mg/kg/day, po for 4 weeks by Western blot analysis; assay type: functional, organism-based
Method in brief: (§1)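 Hippocampal lysates, with protease and phosphatase inhibitors, from 8-month-old male 5XFAD mice after 4 weeks at 5 mg/kg/day in drinking water. 15 μg protein resolved on 8-12% SDS-PAGE and blotted to PVDF. Blocked 1 h, primary antibody overnight at 4°C, HRP secondary, ECL detection. Values expressed as % of Wt control. n = 4 per group.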

Mus musculus [3] = assay: Neuroprotective activity in 5XFAD mouse assessed as restoration of locomotor activity at 5 mg/kg/day, po for 4 weeks by open field test (reference value: 1672.36+/-68.84 cm); assay type: functional
Mus musculus [4] = assay: Antialzheimer activity in 5XFAD mouse model assessed as increase in 5-hmC global level in DNA at 5 mg/kg/day, po for 4 weeks
Mus musculus [5] = assay: Neuroprotective activity in 5XFAD mouse model assessed as reduced cognitive deficit in short term memory at 5 mg/kg/day, po for 4 weeks by novel object recognition test; assay type: functional, organism-based
Method in brief: (§2)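 8-month-old male 5XFAD mice after 4 weeks of 5 mg/kg/day in drinking water. Two-arm 90° maze, habituated 10 min/day for 3 days. 10 min acquisition with two identical objects, then one object replaced after 2 h (short-term) or 24 h (long-term). DI = (TN−TO)/(TN+TO), exploration ≤2 cm. Objects counterbalanced.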

Mus musculus [6] = assay: Neuroprotective activity in 5XFAD mouse assessed as increase in NRF2 protein level at 5 mg/kg/day, po for 4 weeks by Western blot analysis; assay type: functional, organism-based; method in brief: as §1
Mus musculus [7] = assay: Neuroprotective activity in 5XFAD mouse assessed as urinations at 5 mg/kg/day, po for 4 weeks by open field test (reference value: 0); assay type: functional
Mus musculus [8] = assay: Neuroprotective activity in 5XFAD mouse assessed as Vgf gene expression at 5 mg/kg/day, po for 4 weeks by RT-PCR analysis; assay type: functional, organism-based
Method in brief: (§3)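 Male 5XFAD mice, 8 months old, given 5 mg/kg/day in drinking water with 1,8% 2-hydroxypropyl-β-cyclodextrin for 4 weeks. Hippocampus collected one day after behavioural testing. Trizol RNA, 2 μg reverse-transcribed, TaqMan qPCR with 18 ng cDNA per reaction. ΔΔCt normalized to housekeeping gene. n = 4-6 (Hmox1: 3-6) per group. One-way ANOVA with Dunnett.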

Mus musculus [9] = assay: Neuroprotective activity in 5XFAD mouse assessed as increase in GPX1 protein level at 5 mg/kg/day, po for 4 weeks by Western blot analysis; assay type: functional, organism-based; method in brief: as §1
Mus musculus [10] = assay: Neuroprotective activity in 5XFAD mouse assessed as increase in Hmox1 gene expression level at 5 mg/kg/day, po for 4 weeks by RT-PCR analysis; assay type: functional, organism-based; method in brief: as §3
Mus musculus [11] = assay: Neuroprotective activity in 5XFAD mouse assessed as increase in postsynaptic density protein 95 level at 5 mg/kg/day, po for 4 weeks by Western blot analysis; assay type: functional, organism-based; method in brief: as §1
Mus musculus [12] = assay: Anti-neuro inflammatory activity in 5XFAD mouse assessed as reduction in TNF-alpha mRNA expression at 5 mg/kg/day, po for 4 weeks by RT-PCR analysis; assay type: functional, organism-based; method in brief: as §3
Mus musculus [13] = assay: Neuroprotective activity in 5XFAD mouse model assessed as reduced cognitive deficit in long term memory at 5 mg/kg/day, po for 4 weeks by novel object recognition test; assay type: functional, organism-based; method in brief: as §2
Mus musculus [14] = assay: Neuroprotective activity in 5XFAD mouse assessed as reduction in H3K9me2 level at 5 mg/kg/day, po for 4 weeks by Western blot analysis; assay type: functional, organism-based; method in brief: as §1
Mus musculus [15] = assay: Neuroprotective activity in 5XFAD mouse assessed as defecations at 5 mg/kg/day, po for 4 weeks by open field test (reference value: 0.80+/-0.20 No_Unit); assay type: functional
Mus musculus [16] = assay: Neuroprotective activity in 5XFAD mouse assessed as increase in grooming at 5 mg/kg/day, po for 4 weeks by open field test (reference value: 1.2+/-0.25); assay type: functional
Mus musculus [17] = assay: Antialzheimer activity in 5XFAD mouse model assessed as reduction of 5-mC global level in DNA at 5 mg/kg/day, po for 4 weeks; assay type: functional, organism-based
Method in brief: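 8-month-old male 5XFAD mice dosed 5 mg/kg/day via drinking water (1,8% hydroxypropyl-β-cyclodextrin vehicle), 4 weeks. Hippocampal DNA assayed for global 5-mC or 5-hmC by antibody-based ELISA-like colorimetric kit, absorbance 450 nm. Quantified against a standard curve of five control DNA dilutions (0.5–10 ng). n = 4 per group.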

Mus musculus [18] = assay: Anti-neuro inflammatory activity in 5XFAD mouse assessed as reduction in Il-6 mRNA expression at 5 mg/kg/day, po for 4 weeks by RT-PCR analysis; assay type: functional, organism-based; method in brief: as §3
Mus musculus [19] = assay: Neuroprotective activity in 5XFAD mouse assessed as no change in IBA1 protein level at 5 mg/kg/day, po for 4 weeks by immunostaining analysis; assay type: functional, organism-based
Mus musculus [20] = assay: Anti-neuro inflammatory activity in 5XFAD mouse assessed as Cxcl10 mRNA expression at 5 mg/kg/day, po for 4 weeks by RT-PCR analysis; assay type: functional, organism-based; method in brief: as §3
Mus musculus [21] = assay: Neuroprotective activity in 5XFAD mouse assessed as number of beta-amyloid plaques at 5 mg/kg/day, po for 4 weeks relative to control; assay type: functional
Method in brief: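 Male 5XFAD mice, 8 months old, received 5 mg/kg/day in drinking water for 4 weeks. 30 μm brain sections rehydrated in PBS, then stained with 0.3% Thioflavin-S for 20 min at room temperature in the dark.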

Mus musculus [22] = assay: Neuroprotective activity in 5XFAD mouse assessed as increase in SOD1 protein level at 5 mg/kg/day, po for 4 weeks by Western blot analysis; assay type: functional, organism-based; method in brief: as §1
Mus musculus [23] = assay: Antioxidant activity in 5XFAD mouse hippocampus assessed as decrease in ROS level at 5 mg/kg/day, po for 4 weeks; assay type: functional, organism-based
Method in brief: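 Hippocampal homogenates from 8-month-old male 5XFAD mice after 4 weeks of 5 mg/kg/day in drinking water (cyclodextrin vehicle). H2O2 concentration measured with a hydrogen peroxide assay kit as an oxidative stress index. n = 3 per group, mean ± SEM.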

Mus musculus [24] = assay: Neuroprotective activity in 5XFAD mouse assessed as reduction in GFAP protein level by measuring fluorescence intensity at 5 mg/kg/day, po for 4 weeks by immunostaining analysis; assay type: functional, organism-based
Mus musculus [25] = assay: Neuroprotective activity in 5XFAD mouse assessed as increase in vertical activity by measuring number of rearings at 5 mg/kg/day, po for 4 weeks by open field test (reference value: 9.9+/-0.66); assay type: functional
Mus musculus [26] = assay: Neuroprotective activity in 5XFAD mouse assessed as distance in zone-periphery at 5 mg/kg/day, po for 4 weeks by open field test (reference value: 1450.05+/-133.56 cm); assay type: functional
Mus musculus [27] = assay: Neuroprotective activity in 5XFAD mouse assessed as increase in BDNF protein level at 5 mg/kg/day, po for 4 weeks by Western blot analysis; assay type: functional, organism-based; method in brief: as §1
Mus musculus [28] = assay: Neuroprotective activity in cognitive impairment of 5XFAD mouse model assessed as increase in discrimination index at 5 mg/kg/day, po for 4 weeks by novel object location test; assay type: functional, organism-based
Method in brief: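 Object location task in 8-month-old male 5XFAD mice after 4 weeks of 5 mg/kg/day in drinking water. Sessions video-recorded from above. Time sniffing the relocated object (TN) versus the object in the familiar location (TO) was scored. DI = (TN-TO)/(TN+TO).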

Mus musculus [29] = assay: Neuroprotective activity in 5XFAD mouse assessed as no change in Mcp1 mRNA expression at 5 mg/kg/day, po for 4 weeks by RT-PCR analysis; assay type: functional, organism-based; method in brief: as §3
Mus musculus [30] = assay: Neuroprotective activity in 5XFAD mouse assessed as Ngf gene expression at 5 mg/kg/day, po for 4 weeks by RT-PCR analysis; assay type: functional, organism-based; method in brief: as §3

SMILES: COc1cc2c(NC3CCN(C(C)C)CC3)nc(N3CCC(F)(F)CC3)nc2cc1OCCCN1CCCC1
- Activity (Mus musculus [1]): 92.74 cm
- Activity (Mus musculus [2]): Active
- Activity (Mus musculus [3]): 2030.46 cm
- Activity (Mus musculus [4]): Active
- Activity (Mus musculus [5]): Active
- Activity (Mus musculus [6]): Active
- Activity (Mus musculus [7]): 0
- Activity (Mus musculus [8]): Active
- Activity (Mus musculus [9]): Active
- Activity (Mus musculus [10]): Active
- Activity (Mus musculus [11]): Active
- Activity (Mus musculus [12]): Active
- Activity (Mus musculus [13]): Active
- Activity (Mus musculus [14]): Active
- Activity (Mus musculus [15]): 0.86
- Activity (Mus musculus [16]): 3.71
- Activity (Mus musculus [17]): Active
- Activity (Mus musculus [18]): Active
- Activity (Mus musculus [19]): inactive
- Activity (Mus musculus [20]): inactive
- Activity (Mus musculus [21]): 45%
- Activity (Mus musculus [22]): Active
- Activity (Mus musculus [23]): Active
- Activity (Mus musculus [24]): Active
- Activity (Mus musculus [25]): 14.29
- Activity (Mus musculus [26]): 1623.83 cm
- Activity (Mus musculus [27]): Active
- Activity (Mus musculus [28]): Active
- Activity (Mus musculus [29]): inactive
- Activity (Mus musculus [30]): Active
